{"source": "ChEMBL document CHEMBL3351966", "about": "“Structural manipulation on the catecholic fragment of dopamine D(1) receptor agonist 1-phenyl-N-methyl-benzazepines” (Eur J Med Chem, 2014)", "key": {"[1]": {"target": "D(1A) dopamine receptor (Homo sapiens, UniProt P21728)", "sequence (P21728 whole entry)": "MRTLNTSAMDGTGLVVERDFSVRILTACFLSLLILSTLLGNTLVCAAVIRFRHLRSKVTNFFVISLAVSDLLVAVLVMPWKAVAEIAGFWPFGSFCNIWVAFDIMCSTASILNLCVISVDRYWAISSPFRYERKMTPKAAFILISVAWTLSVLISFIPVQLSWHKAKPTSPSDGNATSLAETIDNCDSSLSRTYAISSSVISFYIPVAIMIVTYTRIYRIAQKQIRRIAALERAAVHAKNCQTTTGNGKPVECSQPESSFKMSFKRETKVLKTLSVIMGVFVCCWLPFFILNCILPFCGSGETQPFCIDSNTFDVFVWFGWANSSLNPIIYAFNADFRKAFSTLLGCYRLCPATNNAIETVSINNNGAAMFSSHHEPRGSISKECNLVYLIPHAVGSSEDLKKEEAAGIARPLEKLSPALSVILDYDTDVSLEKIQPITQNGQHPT", "assay": "Displacement of [3H]SCH23390 from human dopamine D1 receptor expressed in HEK293 cell membranes by liquid scintillation counting based competition binding assay", "in_short": "(§1)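 Competition binding on membranes from stably transfected cell lines ([…]), clones selected with G418. Buffer 50 mM Tris, 4 mM MgCl₂, pH 7.4 with 0.7 nM radioligand and increasing compound concentrations. Duplicate tubes incubated at 30 °C for 50 min, then rapid filtration through GF/B filters and cold-buffer wash. Compounds from 10^-1 M DMSO stock. Ki as mean of three to five experiments, racemates.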"}, "[2]": {"target": "D(2) dopamine receptor (Homo sapiens, UniProt P14416)", "sequence (P14416 whole entry)": "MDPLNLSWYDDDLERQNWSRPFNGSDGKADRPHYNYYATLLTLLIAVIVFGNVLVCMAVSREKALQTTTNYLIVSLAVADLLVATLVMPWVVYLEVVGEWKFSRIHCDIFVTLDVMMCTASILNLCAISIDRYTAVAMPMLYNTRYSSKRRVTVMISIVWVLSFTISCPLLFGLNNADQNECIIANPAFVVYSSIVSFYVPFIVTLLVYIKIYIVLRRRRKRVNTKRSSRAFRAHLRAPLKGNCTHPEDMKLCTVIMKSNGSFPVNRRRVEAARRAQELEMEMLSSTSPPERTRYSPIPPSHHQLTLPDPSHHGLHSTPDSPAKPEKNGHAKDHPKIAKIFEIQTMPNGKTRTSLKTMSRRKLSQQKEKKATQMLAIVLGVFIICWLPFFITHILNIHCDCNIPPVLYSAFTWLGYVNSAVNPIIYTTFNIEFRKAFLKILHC", "assay": "Displacement of [3H]spiperone from human dopamine D2 receptor expressed in HEK293 cell membranes by liquid scintillation counting based competition binding assay", "in_short": "as §1"}, "[3]": {"target": "D(3) dopamine receptor (Homo sapiens, UniProt P35462)", "sequence (P35462 whole entry)": "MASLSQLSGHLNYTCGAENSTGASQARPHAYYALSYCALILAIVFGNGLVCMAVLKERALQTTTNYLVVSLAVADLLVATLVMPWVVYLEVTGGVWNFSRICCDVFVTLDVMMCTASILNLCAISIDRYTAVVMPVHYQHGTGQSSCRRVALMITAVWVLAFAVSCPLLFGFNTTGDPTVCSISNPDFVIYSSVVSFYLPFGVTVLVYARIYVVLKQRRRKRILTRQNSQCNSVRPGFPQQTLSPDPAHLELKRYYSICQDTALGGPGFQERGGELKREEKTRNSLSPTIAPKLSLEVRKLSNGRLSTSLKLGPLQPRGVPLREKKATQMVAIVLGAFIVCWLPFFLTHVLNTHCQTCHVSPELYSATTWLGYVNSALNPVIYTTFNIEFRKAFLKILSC", "assay": "Displacement of [3H]spiperone from human dopamine D3 receptor expressed in HEK293 cell membranes by liquid scintillation counting based competition binding assay", "in_short": "as §1"}, "[4]": {"target": "5-hydroxytryptamine receptor 2A (Homo sapiens, UniProt P28223)", "sequence (P28223 whole entry)": "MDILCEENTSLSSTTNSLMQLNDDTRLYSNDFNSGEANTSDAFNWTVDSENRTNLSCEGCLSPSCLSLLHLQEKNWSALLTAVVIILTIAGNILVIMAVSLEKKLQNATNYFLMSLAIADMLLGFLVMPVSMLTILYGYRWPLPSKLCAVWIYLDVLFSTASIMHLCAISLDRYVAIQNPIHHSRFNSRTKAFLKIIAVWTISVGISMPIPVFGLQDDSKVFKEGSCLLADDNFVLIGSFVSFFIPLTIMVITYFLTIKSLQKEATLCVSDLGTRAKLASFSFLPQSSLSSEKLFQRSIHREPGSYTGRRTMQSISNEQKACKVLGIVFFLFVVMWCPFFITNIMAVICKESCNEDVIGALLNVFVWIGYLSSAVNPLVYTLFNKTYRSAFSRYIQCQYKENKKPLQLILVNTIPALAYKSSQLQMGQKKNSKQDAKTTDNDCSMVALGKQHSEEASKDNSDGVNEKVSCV", "assay": "Displacement of [3H]ketanserin from human 5HT2A receptor expressed in HEK293 cell membranes by liquid scintillation counting based competition binding assay", "in_short": "as §1"}, "[5]": {"target": "T1, 5-hydroxytryptamine receptor 1A (Rattus norvegicus, UniProt P19327)", "T1 sequence (P19327 whole entry)": "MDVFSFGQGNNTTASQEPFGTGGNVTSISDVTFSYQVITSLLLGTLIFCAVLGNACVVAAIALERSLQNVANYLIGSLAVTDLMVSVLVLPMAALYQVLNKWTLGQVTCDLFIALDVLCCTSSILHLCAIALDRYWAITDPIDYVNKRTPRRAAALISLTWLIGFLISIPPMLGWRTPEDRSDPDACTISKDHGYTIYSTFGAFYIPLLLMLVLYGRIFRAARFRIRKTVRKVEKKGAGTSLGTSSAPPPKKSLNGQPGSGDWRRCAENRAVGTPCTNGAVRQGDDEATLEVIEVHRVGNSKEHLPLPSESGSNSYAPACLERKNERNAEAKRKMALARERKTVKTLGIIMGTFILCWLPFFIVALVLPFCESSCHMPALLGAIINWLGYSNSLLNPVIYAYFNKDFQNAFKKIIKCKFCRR", "assay": "Displacement of [3H]8-OH-DPAT from rat 5HT1A receptor expressed in CHO cell membranes by liquid scintillation counting based competition binding assay", "in_short": "as §1"}}, "note": "pKi: −log10 of the molar value."}
{"smiles": "CN1CCc2ccc(O)cc2C(c2ccccc2)C1", "note": "(racemic)", "values": [{"measurement": "pKi", "setting": "[1]", "result": 6.68}, {"measurement": "pKi", "setting": "[2]", "result": "< 6.00"}, {"measurement": "pKi", "setting": "[3]", "result": "< 6.00"}, {"measurement": "pKi", "setting": "[4]", "result": 6.88}, {"measurement": "pKi", "setting": "[5]", "result": "< 6.00"}]}
{"smiles": "CN1CCc2cc(N)c(O)cc2C(c2ccccc2)C1", "note": "(racemic)", "values": [{"measurement": "pKi", "setting": "[1]", "result": 6.48}, {"measurement": "pKi", "setting": "[2]", "result": "< 6.00"}, {"measurement": "pKi", "setting": "[3]", "result": "< 6.00"}, {"measurement": "pKi", "setting": "[4]", "result": "< 6.00"}, {"measurement": "pKi", "setting": "[5]", "result": "< 6.00"}]}
{"smiles": "CN1CCc2cc(O)ccc2C(c2ccccc2)C1", "note": "(racemic)", "values": [{"measurement": "pKi", "setting": "[1]", "result": "< 6.00"}, {"measurement": "pKi", "setting": "[2]", "result": "< 6.00"}, {"measurement": "pKi", "setting": "[3]", "result": "< 6.00"}]}
{"smiles": "CN1CCc2cc(O)c(N)cc2C(c2ccccc2)C1", "note": "(racemic)", "values": [{"measurement": "pKi", "setting": "[1]", "result": 6.45}, {"measurement": "pKi", "setting": "[2]", "result": "< 6.00"}, {"measurement": "pKi", "setting": "[3]", "result": "< 6.00"}, {"measurement": "pKi", "setting": "[4]", "result": "< 6.00"}, {"measurement": "pKi", "setting": "[5]", "result": "< 6.00"}]}
{"smiles": "CN1CCc2cc(NCc3ccccc3)c(O)cc2C(c2ccccc2)C1", "note": "(racemic)", "values": [{"measurement": "pKi", "setting": "[1]", "result": 6.18}, {"measurement": "pKi", "setting": "[2]", "result": "< 6.00"}, {"measurement": "pKi", "setting": "[3]", "result": "< 6.00"}, {"measurement": "pKi", "setting": "[4]", "result": 8.34}, {"measurement": "pKi", "setting": "[5]", "result": "< 6.00"}]}
{"smiles": "CN1CCc2cc(NCc3cccc(Cl)c3)c(O)cc2C(c2ccccc2)C1", "note": "(racemic)", "values": [{"measurement": "pKi", "setting": "[1]", "result": 6.56}, {"measurement": "pKi", "setting": "[2]", "result": "< 6.00"}, {"measurement": "pKi", "setting": "[4]", "result": 7.99}, {"measurement": "pKi", "setting": "[5]", "result": 6.32}]}
{"smiles": "Cc1cccc(CNc2cc3c(cc2O)C(c2ccccc2)CN(C)CC3)c1", "note": "(racemic)", "values": [{"measurement": "pKi", "setting": "[1]", "result": 6.43}, {"measurement": "pKi", "setting": "[2]", "result": "< 6.00"}, {"measurement": "pKi", "setting": "[4]", "result": 8.00}, {"measurement": "pKi", "setting": "[5]", "result": "< 6.00"}]}
{"smiles": "Cc1ccccc1CNc1cc2c(cc1O)C(c1ccccc1)CN(C)CC2", "note": "(racemic)", "values": [{"measurement": "pKi", "setting": "[1]", "result": 6.53}, {"measurement": "pKi", "setting": "[2]", "result": "< 6.00"}, {"measurement": "pKi", "setting": "[4]", "result": 6.72}, {"measurement": "pKi", "setting": "[5]", "result": "< 6.00"}]}
{"smiles": "Cc1ccc(CNc2cc3c(cc2O)C(c2ccccc2)CN(C)CC3)cc1", "note": "(racemic)", "values": [{"measurement": "pKi", "setting": "[1]", "result": 6.12}, {"measurement": "pKi", "setting": "[2]", "result": "< 6.00"}, {"measurement": "pKi", "setting": "[4]", "result": 6.06}, {"measurement": "pKi", "setting": "[5]", "result": "< 6.00"}]}
{"smiles": "CC(=O)Nc1cc2c(cc1O)C(c1ccccc1)CN(C)CC2", "note": "(racemic)", "values": [{"measurement": "pKi", "setting": "[1]", "result": "< 6.00"}, {"measurement": "pKi", "setting": "[2]", "result": "< 6.00"}]}
{"smiles": "CN1CCc2cc(-n3cccc3)c(O)cc2C(c2ccccc2)C1", "note": "(racemic)", "values": [{"measurement": "pKi", "setting": "[1]", "result": "< 6.00"}, {"measurement": "pKi", "setting": "[2]", "result": "< 6.00"}]}
{"smiles": "Cc1ccc(-c2cc3c(cc2O)C(c2ccccc2)CN(C)CC3)cc1", "note": "(racemic)", "values": [{"measurement": "pKi", "setting": "[1]", "result": "< 6.00"}, {"measurement": "pKi", "setting": "[2]", "result": "< 6.00"}, {"measurement": "pKi", "setting": "[3]", "result": "< 6.00"}]}
{"smiles": "Cc1cccc(-c2cc3c(cc2O)C(c2ccccc2)CN(C)CC3)c1", "note": "(racemic)", "values": [{"measurement": "pKi", "setting": "[1]", "result": 6.67}, {"measurement": "pKi", "setting": "[2]", "result": "< 6.00"}, {"measurement": "pKi", "setting": "[3]", "result": "< 6.00"}, {"measurement": "pKi", "setting": "[4]", "result": 6.79}, {"measurement": "pKi", "setting": "[5]", "result": "< 6.00"}]}
{"smiles": "Cc1ccccc1-c1cc2c(cc1O)C(c1ccccc1)CN(C)CC2", "note": "(racemic)", "values": [{"measurement": "pKi", "setting": "[1]", "result": 6.04}, {"measurement": "pKi", "setting": "[2]", "result": "< 6.00"}]}
{"smiles": "CN1CCc2cc(-c3ccc4ccccc4c3)c(O)cc2C(c2ccccc2)C1", "note": "(racemic)", "values": [{"measurement": "pKi", "setting": "[1]", "result": "< 6.00"}, {"measurement": "pKi", "setting": "[2]", "result": "< 6.00"}]}
{"smiles": "CN1CCc2cc(-c3ccc(O)cc3)c(O)cc2C(c2ccccc2)C1", "note": "(racemic)", "values": [{"measurement": "pKi", "setting": "[1]", "result": 6.46}, {"measurement": "pKi", "setting": "[2]", "result": "< 6.00"}, {"measurement": "pKi", "setting": "[4]", "result": 6.08}, {"measurement": "pKi", "setting": "[5]", "result": "< 6.00"}]}
{"smiles": "CN1CCc2cc(O)c(CO)cc2C(c2ccccc2)C1", "note": "(racemic)", "values": [{"measurement": "pKi", "setting": "[1]", "result": "< 6.00"}, {"measurement": "pKi", "setting": "[2]", "result": "< 6.00"}, {"measurement": "pKi", "setting": "[3]", "result": "< 6.00"}]}
{"smiles": "CN1CCc2cc(O)c(CN)cc2C(c2ccccc2)C1", "note": "(racemic)", "values": [{"measurement": "pKi", "setting": "[1]", "result": "< 6.00"}, {"measurement": "pKi", "setting": "[2]", "result": "< 6.00"}, {"measurement": "pKi", "setting": "[3]", "result": "< 6.00"}]}
{"smiles": "CN1CCc2cc(N)ccc2C(c2ccccc2)C1", "note": "(racemic)", "values": [{"measurement": "pKi", "setting": "[1]", "result": "< 6.00"}, {"measurement": "pKi", "setting": "[2]", "result": "< 6.00"}, {"measurement": "pKi", "setting": "[3]", "result": "< 6.00"}]}
{"smiles": "CN1CCc2ccc(N)cc2C(c2ccccc2)C1", "note": "(racemic)", "values": [{"measurement": "pKi", "setting": "[1]", "result": 6.23}, {"measurement": "pKi", "setting": "[2]", "result": "< 6.00"}, {"measurement": "pKi", "setting": "[3]", "result": "< 6.00"}]}
{"smiles": "CNc1ccc2c(c1)C(c1ccccc1)CN(C)CC2", "note": "(racemic)", "values": [{"measurement": "pKi", "setting": "[1]", "result": "< 6.00"}, {"measurement": "pKi", "setting": "[2]", "result": "< 6.00"}]}
{"smiles": "CN1CCc2ccc(N(C)C)cc2C(c2ccccc2)C1", "note": "(racemic)", "values": [{"measurement": "pKi", "setting": "[1]", "result": "< 6.00"}, {"measurement": "pKi", "setting": "[2]", "result": "< 6.00"}]}
{"smiles": "CN1CCc2cc3oc(=O)[nH]c3cc2C(c2ccccc2)C1", "note": "(racemic)", "values": [{"measurement": "pKi", "setting": "[1]", "result": "< 6.00"}, {"measurement": "pKi", "setting": "[2]", "result": "< 6.00"}]}
{"smiles": "CN1CCc2cc3c(cc2C(c2ccccc2)C1)NC(=O)CO3", "note": "(racemic)", "values": [{"measurement": "pKi", "setting": "[1]", "result": "< 6.00"}, {"measurement": "pKi", "setting": "[2]", "result": "< 6.00"}]}
{"smiles": "CN1CCc2cc3ocnc3cc2C(c2ccccc2)C1", "note": "(racemic)", "values": [{"measurement": "pKi", "setting": "[1]", "result": "< 6.00"}, {"measurement": "pKi", "setting": "[2]", "result": "< 6.00"}]}
{"smiles": "CN1CCN(c2nc3cc4c(cc3o2)CCN(C)CC4c2ccccc2)CC1", "note": "(racemic)", "values": [{"measurement": "pKi", "setting": "[1]", "result": "< 6.00"}, {"measurement": "pKi", "setting": "[2]", "result": "< 6.00"}]}
{"smiles": "CCN(CC)c1cc2c(cc1O)C(c1ccccc1)CN(C)CC2", "note": "(racemic)", "values": [{"measurement": "pKi", "setting": "[1]", "result": "< 6.00"}, {"measurement": "pKi", "setting": "[2]", "result": "< 6.00"}, {"measurement": "pKi", "setting": "[3]", "result": "< 6.00"}]}
